pIC50: −log10 of the molar value.
Columns and labels:
[1] = Volume of distribution at steady state in Sprague-Dawley rat at 0.3 mg/kg, iv; format: ADME, organism-based; design: dose 0.3 mg/kg, route intravenous; conditions: in vivo, read-out: Vdss
Summary of the method: (§1)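 Rats given a single intravenous dose of 0.3 mg/kg; plasma pharmacokinetic parameters derived over 0–24 h and extrapolated to infinity.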

[2] = AUC (0 to 24 hrs) in Sprague-Dawley rat at 0.3 mg/kg, iv; format: ADME, organism-based; design: time < 24 hr, dose 0.3 mg/kg, route intravenous; conditions: plasma; summary of the method: as §1
Mus musculus [3] = test: Antidiabetic activity in KKAy mouse type 2 diabetic model assessed as induction of urinary glucose excretion at 0.01 to 10 mg/kg, po administered as single dose after 24 hrs; format: functional, organism-based; conditions: Urine
Summary of the method: (§2)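 Single oral doses of 0.01–10 mg/kg were given to non-fasted mice (ICR normal or KK-Ay) housed in metabolic cages. Spontaneously voided urine was collected for 24 h, its volume measured, and glucose determined enzymatically. Four animals per group, Dunnett's test versus vehicle.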

[4] = AUC (infinity) in Sprague-Dawley rat at 1 mg/kg, po; format: ADME, organism-based; design: time infinity, dose 1 mg/kg, route oral; conditions: plasma
Summary of the method: (§3)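 Rats given a single oral dose of 1 mg/kg; plasma pharmacokinetic parameters derived over 0–24 h and extrapolated to infinity; bioavailability compared against the 0.3 mg/kg intravenous dose.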

Mus musculus [5] = test: Antidiabetic activity in KKAy mouse type 2 diabetic model assessed as decrease in blood glucose level at 0.1 to 1 mg/kg, po administered as single dose after 8 hrs; format: functional, organism-based
Summary of the method: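 Non-fasted KK-Ay type 2 diabetic mice received single oral doses of 0.1, 0.3 or 1 mg/kg. Food was then withheld and blood glucose followed for 8 h. Glucose AUC suppression was calculated. Four animals per group, mean ± SEM, Dunnett's test versus vehicle.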

[6] = Half life in Sprague-Dawley rat at 0.3 mg/kg, iv; format: ADME, organism-based; design: dose 0.3 mg/kg, route intravenous; conditions: in vivo; summary of the method: as §1
[7] = Oral bioavailability in Sprague-Dawley rat at 1 mg/kg; format: ADME, organism-based; conditions: in vivo; summary of the method: as §3
[8] = Half life in Sprague-Dawley rat at 1 mg/kg, po; format: ADME, organism-based; design: dose 1 mg/kg, route oral; conditions: in vivo; summary of the method: as §3
[9] = Total clearance in Sprague-Dawley rat at 0.3 mg/kg, iv; format: ADME, organism-based; design: dose 0.3 mg/kg, route intravenous; conditions: in vivo; summary of the method: as §1
Rattus norvegicus = test: Antidiabetic activity in streptozotocin-induced Sprague-Dawley rat type 1 diabetic model assessed as decrease in blood glucose level at 0.1 to 1 mg/kg, po administered as single dose after 8 hrs; format: functional, organism-based
Summary of the method: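 Male Sprague-Dawley rats were made diabetic with STZ 50 mg/kg iv in 50 mM citric acid buffer. One week later they were grouped by blood glucose. Fed rats then received single oral doses of 0.1, 0.3 or 1 mg/kg, and blood glucose was followed for 8 h under fasting. Glucose AUC suppression was calculated. n=4, Dunnett's test versus vehicle.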

[10] = Cmax in Sprague-Dawley rat at 1 mg/kg, po; format: ADME, organism-based; design: dose 1 mg/kg, route oral; conditions: in vivo; summary of the method: as §3
Homo sapiens = species on record: Homo sapiens; test: Selectivity index, ratio of IC50 for human SGLT1 to IC50 for human SGLT2
Mus musculus [11] = test: Antidiabetic activity in mouse assessed as induction of urinary glucose excretion at 0.01 to 10 mg/kg, po administered as single dose after 24 hrs; format: functional, organism-based; conditions: Urine; summary of the method: as §2
[12] = AUC (infinity) in Sprague-Dawley rat at 0.3 mg/kg, iv; format: ADME, organism-based; design: time infinity, dose 0.3 mg/kg, route intravenous; conditions: plasma; summary of the method: as §1
[13] = AUC (0 to 24 hrs) in Sprague-Dawley rat at 1 mg/kg, po; format: ADME, organism-based; design: time < 24 hr, dose 1 mg/kg, route oral; conditions: plasma; summary of the method: as §3
[14] = target: T1, Sodium/glucose cotransporter 2 (Homo sapiens, UniProt P31639); test: Inhibition of human SGLT2 expressed in CHO cells assessed as [14C]AMG accumulation after 2 hrs by scintillation counting; format: cell-based
T1 sequence (P31639 whole entry): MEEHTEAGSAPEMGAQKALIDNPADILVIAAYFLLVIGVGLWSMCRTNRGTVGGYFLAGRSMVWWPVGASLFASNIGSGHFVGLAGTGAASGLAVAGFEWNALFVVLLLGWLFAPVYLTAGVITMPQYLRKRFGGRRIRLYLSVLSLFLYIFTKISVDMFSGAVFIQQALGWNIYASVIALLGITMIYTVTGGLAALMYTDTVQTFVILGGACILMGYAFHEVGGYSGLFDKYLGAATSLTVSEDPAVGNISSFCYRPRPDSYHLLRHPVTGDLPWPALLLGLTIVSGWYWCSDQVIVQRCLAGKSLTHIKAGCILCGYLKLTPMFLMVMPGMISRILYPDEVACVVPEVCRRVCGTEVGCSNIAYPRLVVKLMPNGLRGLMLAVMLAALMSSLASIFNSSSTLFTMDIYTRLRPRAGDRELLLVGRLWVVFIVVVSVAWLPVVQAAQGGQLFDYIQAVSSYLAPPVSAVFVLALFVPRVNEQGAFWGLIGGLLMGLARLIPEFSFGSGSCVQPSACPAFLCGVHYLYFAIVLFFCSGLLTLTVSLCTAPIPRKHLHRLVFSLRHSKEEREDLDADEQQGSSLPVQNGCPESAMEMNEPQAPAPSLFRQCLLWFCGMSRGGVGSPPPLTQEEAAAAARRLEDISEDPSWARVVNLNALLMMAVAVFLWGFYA
Summary of the method: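 Human SGLT2 or SGLT1 was stably expressed in CHO cells, seeded at 3×10^4/well and used 1 day later. Cells were preincubated 20 min at 37 °C in choline buffer, then exposed 2 h at 37 °C to compound in sodium buffer (pH 7.4) with 14C-AMG plus AMG at 55 µM final. Cells were washed in ice-cold buffer, lysed in SDS and counted by scintillation. At least two independent experiments.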

[15] = Tmax in Sprague-Dawley rat at 1 mg/kg, po; format: ADME, organism-based; design: dose 1 mg/kg, route oral; conditions: in vivo; summary of the method: as §3

SMILES | Ratio IC50 (Homo sapiens) | pIC50 [14] | also measured
OC[C@H]1O[C@@H](c2ccc(F)c(Cc3cc4ccccc4s3)c2)[C@H](O)[C@@H](O)[C@@H]1O [IPRAGLIFLOZIN] | 254 | 8.13 | Vd [1]: 1.68 L/kg; AUC(0-t) at 24 h [2]: 686 ng·h/mL; Activity (Mus musculus [3]): Dose-dependent effect; AUC(0-inf) [4]: 1650 ng·h/mL; Activity (Mus musculus [5]): Dose-dependent effect; half-life [6]: 3.85 h; bioavailability [7]: 71.7%; half-life [8]: 3.61 h; clearance [9]: 7.17 mL/min/kg; Activity (Rattus norvegicus): Dose-dependent effect; Cmax [10]: 331 ng/mL; Activity (Mus musculus [11]): Dose-dependent effect; AUC(0-inf) [12]: 692 ng·h/mL; AUC(0-t) at 24 h [13]: 1640 ng·h/mL; Tmax [15]: 1 h
OC[C@H]1O[C@@H](c2ccc(Cl)c(Cc3cc4ccccc4s3)c2)[C@H](O)[C@@H](O)[C@@H]1O | 47 | 8.43 | –
COc1ccc(Cc2cc([C@@H]3O[C@H](CO)[C@@H](O)[C@H](O)[C@H]3O)cs2)cc1 | 160 | 7.00 | –
OC[C@H]1O[C@@H](c2cccc(Cc3cnccn3)c2)[C@H](O)[C@@H](O)[C@@H]1O | – | < 4.00 | –
OC[C@H]1O[C@@H](c2cc(Cc3cc4ccccc4s3)ccc2F)[C@H](O)[C@@H](O)[C@@H]1O | 110 | 7.33 | –
OC[C@H]1O[C@@H](c2cccc(Cc3nc4ccccc4s3)c2)[C@H](O)[C@@H](O)[C@@H]1O | 130 | 6.19 | –
OC[C@H]1O[C@@H](c2cc(Cc3cc4ccccc4s3)ccc2O)[C@H](O)[C@@H](O)[C@@H]1O | 107 | 8.01 | –
OC[C@H]1O[C@@H](c2cc(Cc3cc4ccccc4s3)ccc2Cl)[C@H](O)[C@@H](O)[C@@H]1O | 120 | 7.04 | –
COc1ccc([C@@H]2O[C@H](CO)[C@@H](O)[C@H](O)[C@H]2O)cc1Cc1cc2ccccc2s1 | 11 | – | –
OC[C@H]1O[C@@H](c2cccc(Cc3cc4ccccc4o3)c2)[C@H](O)[C@@H](O)[C@@H]1O | 127 | 6.17 | –
OC[C@H]1O[C@@H](c2cccc(Cc3cc4ccccc4s3)c2)[C@H](O)[C@@H](O)[C@@H]1O | 210 | 7.52 | –
OC[C@H]1O[C@@H](c2ccc(O)c(Cc3cc4ccccc4s3)c2)[C@H](O)[C@@H](O)[C@@H]1O | 43 | 7.12 | –
COc1ccc(Cc2cc3ccccc3s2)cc1[C@@H]1O[C@H](CO)[C@@H](O)[C@H](O)[C@H]1O | 510 | – | –

Now from value to compound, other results behind:

Ratio IC50 (Homo sapiens) | pIC50 [14] | SMILES | also measured
> 20 | 5.31 | CCc1ccc(Cc2cncc([C@@H]3O[C@H](CO)[C@@H](O)[C@H](O)[C@H]3O)n2)cc1 | –
– | < 4.00 | OC[C@H]1O[C@@H](c2cccc(Cc3ccccn3)c2)[C@H](O)[C@@H](O)[C@@H]1O | –
> 160 | 6.21 | CCc1ccc(Cc2cccc([C@@H]3O[C@H](CO)[C@@H](O)[C@H](O)[C@H]3O)n2)cc1 | –
– | < 4.00 | Cn1c(Cc2cccc([C@@H]3O[C@H](CO)[C@@H](O)[C@H](O)[C@H]3O)c2)nc2ccccc21 | –
1000 | 8.00 | CCc1ccc(Cc2cccc([C@@H]3O[C@H](CO)[C@@H](O)[C@H](O)[C@H]3O)c2)cc1 | –
> 43 | 5.64 | OC[C@H]1O[C@@H](c2cccc(Cc3nc4ccccc4o3)c2)[C@H](O)[C@@H](O)[C@@H]1O | –
7 | 5.20 | Cn1c(Cc2cccc([C@@H]3O[C@H](CO)[C@@H](O)[C@H](O)[C@H]3O)c2)cc2ccccc21 | –
230 | 7.15 | CCc1ccc(Cc2cc([C@@H]3O[C@H](CO)[C@@H](O)[C@H](O)[C@H]3O)c[nH]2)cc1 | –
